RAD52 inh – RAD52 (human) annealing inhibition | P43351 | recombinant RAD52 DNA annealing, FRET fluorescence | inhibition, % at 18.7 µM | hit rate 0.46% among 360,000 | AID 651710;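 active = every replicate showing at least 50% inhibition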
RAD54 branch – RAD54 (human) branch migration inhibition | RAD54 Holliday junction branch migration, FAM/BHQ fluorescence | inhibition, % at 10.4 µM | hit rate 0.14% among 360,000 | AID 602329;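 active = mean normalized replicate activity at least 40 and at least half of replicates scoring 40 or more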;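 note: 0% = median of neutral control wells and 100% = median of positive control wells; inhibitors cause a drop in the FAM fluorescence signal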
PglD DTNB – inhibitors of Campylobacter jejuni PglD acetyltransferase | purified PglD enzyme, DTNB colorimetric CoA detection | inhibition, % at 12.5 µM | hit rate 0.098% among 360,000 | AID 602405; in the data active = inhibition above about 16%, passing the limit was not always enough
XiGFP reactiv – reactivates the inactive X chromosome in mouse fibroblasts | XiGFP mouse fibroblasts, % GFP-positive cells imaging, 3 d; cells co-treated with 5-aza-dC sensitizer; scaled so ellipticine positive control = 100% | activation, % at 7.58 µM | hit rate 0.055% among 360,000;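 active = mean normalized replicate activation at least 10% and every replicate at or above 10%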;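 note: 0% = median of on-plate neutral control wells and 100% = ellipticine 6 µM median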
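System: XiGFP fibroblasts, SV40-immortalized. Medium: DMEM plus 5-aza-dC sensitizer. Doses: single point. Timing: 3 d treatment, 15 min room-temperature fixation. Control set: ellipticine 6 µM.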
E-selectin induc – E-selectin induction on HUVECs; activation, % at 7.58 µM; HUVEC E-selectin immunofluorescence imaging; normalized: neutral wells 0, TNF-alpha wells 100; hit rate 0.37% among 260,000; P16581;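 active = mean E-selectin-positive cell signal at least 10% of the positive control, reached in at least 60% of replicates, without over 20% cell loss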
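Test system – human umbilical vein endothelial cells (HUVEC), E-selectin induction · Input – 3,000 HUVEC seeded per well · Buffer or medium – EGM-2, gelatin · Compound dosing – single-point compound dose · Detection – immunofluorescence imaging · Measure – percent E-selectin-positive cells · Controls – TNF-alpha high, DMSO low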
Ecoli rRNA inh – inhibitors of bacterial rRNA selective over humanized ribosomes. hit rate 1.6% among 350,000. GFP signal change (wild-type ribosome), % (concentration not given with the values). E. coli WT GFP vs humanized-ribosome RFP mutants, fluorescence, 24 h; active compounds read low; DMSO median 0, no signal -100. AID 720706;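 active = significant combined selectivity score with lowered wild-type GFP, culture density cut under 30%, mutant RFP and density less affected; inactive = any of these conditions unmet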
Starred values were filed as active, the others as inactive; · = not tested or not shown; ! = not active in a repeat. Only some compounds are listed: those with a hit (about 2% of all), similar ones and a draw of the others.

SMILES	RAD52 inh	RAD54 branch	PglD DTNB	XiGFP reactiv	E-selectin induc	Ecoli rRNA inh
C[C@H]1CN([C@@H](C)CO)C(=O)CCCn2cc(nn2)CO[C@H]1CN(C)Cc1ccc2cccnc2c1	-7	-4	2	0	1	-1
CC1CCN(CC(=O)N2CCN(c3ccccc3)CC2)CC1	-5	-11	-2	0	0	7
Cc1noc(C)c1S(=O)(=O)Nc1ccc2c(c1)C(=O)N([C@H](C)CO)C[C@H](C)[C@H](CN(C)C(=O)NC(C)C)OCCCC[C@H](C)O2	6	-5	-2	1	·	3
COc1ccc(/C=C/CN2CCCC(CO)(Cc3cccc(Cl)c3)C2)cc1 (stereo unspecified)	-33	-2	1	0	0	-47*
CCOC(=O)CSc1c(-c2ccccc2)c2cc(Cl)ccc2[nH]c1=O	-6	-9	-3	0	-2	-2
CO[C@H]1CN(C)C(=O)c2ccc(NC(=O)Nc3ccc(Cl)c(Cl)c3)cc2OC[C@H](C)NC[C@H]1C	39	-2	-2	0	0	-10
[O-][n+]1cccc2ncc3cscc3c21	2	7	-1	0	431*	9
Cc1cc(OCc2ccccc2)ccc1/C(O)=C1/C(=O)C(=O)N(Cc2cccnc2)C1c1ccncc1 (stereo unspecified)	-15	·	·	0	1	-29*
C[C@H]1CN([C@@H](C)CO)C(=O)c2cc(NS(=O)(=O)c3cccs3)ccc2O[C@H]1CN(C)S(C)(=O)=O	1	1	8	0	449*	-2
O=C(NN=Cc1ccc2c(c1)OCO2)NN=Cc1ccc2c(c1)OCO2	-12	3	-7	0	0	-21*
O=C1/C(=C\c2cccc(O)c2)SC(=S)N1Cc1ccccc1	-8	-5	3	0	2	-20*
CC(C)NC(=O)N(C)C[C@H]1Oc2ccc(NC(=O)CCC(F)(F)F)cc2CC(=O)N([C@@H](C)CO)C[C@H]1C	-18	8	2	4	55*	4
Cc1ccc(S(=O)(=O)N2[C@@H]3CNC[C@H]2C3c2ccc(/C=C/c3ccccc3)cc2)cc1 (stereo partly specified)	53*!	·	·	0	0	-28
O=C(C[n+]1cccc(CNC(=O)c2ccc(OC(F)F)cc2)c1)Nc1ccc(F)cc1	3	·	·	0	-2	-19*
C[C@H](CO)N1C[C@H](C)[C@@H](CN(C)CC2CCCCC2)OCCCC[C@H](C)Oc2ccc(NS(=O)(=O)c3cn(C)cn3)cc2C1=O	13	-13	-3	-1	0	2
O=C(C1CCCC1)N1CCCCN2[C@H](CO)[C@H](c3ccc(C#CC4CC4)cc3)[C@@H]2C1	19	6	3	·	·	·
Cc1ccc(NC(=O)N(C2=NCC(C)S2)c2ccccc2)cc1 (stereo unspecified)	·	-1	-3	·	·	·
CCCN(CCC)CCNC(=O)c1cc2c(=O)n(C)c3ccccc3c2n1C	26	55*	-2	0	0	-9
Cc1ccc(-c2cc(C(=O)NNC(=O)c3csc(N4CCOCC4)n3)c3ccccc3n2)cc1	-14	6	-3	0	0	-19*
COc1ccc(C(=O)Cn2nnc(-c3ccccc3F)n2)cc1	-17	0	-2	·	·	-31*
C[C@H](NC(=O)[C@H]1[C@H](CO)[C@H]2Cn3c(cccc3=O)[C@@H]1N2C(=O)C1CCCC1)c1ccccc1	-11	-9	9	0	0	-1
C[C@@H]1CCCCO[C@@H](CN(C)C(=O)CCC(F)(F)F)[C@@H](C)CN([C@H](C)CO)C(=O)c2cc(NC(=O)Cc3ccccc3)ccc2O1	6	4	0	0	2	2
C=CCn1c(=S)sc2c(=O)[nH]cnc21	-9	1	-4	0	0	-23*
Cc1ccc(-c2ccc([C@@H]3[C@@H](CO)N4CCCCN(S(=O)(=O)c5cccc(C)c5)C[C@H]34)cc2)cc1	53*	6	-1	·	·	·
Fc1ccc(-n2cc(-c3ccccc3)c3c(N4CCOCC4)ncnc32)cc1	-7	·	·	0	0	-24*
COc1cccc(CNC(=O)c2cc3c(cc2Cl)N2CCCCCC2=NS3(=O)=O)c1	-38	·	·	0	100*	-8
COc1ccc(N(C(=O)Nc2ccc(Cl)cc2)C2=NCCC2)cc1	-7	-8	-1	·	·	-36*
C[C@@H]1CN([C@H](C)CO)C(=O)c2cc(-c3cccc(C#N)c3)cnc2O[C@@H]1CN(C)Cc1ccccc1	-10	1	-5	-1	0	1
O=C(CCC(=O)N1CCN(c2ccc(F)cc2)CC1)N1CCN(c2ccc(F)cc2)CC1	-7	-1	-1	0	·	-21*

Screens from PubChem.
